Data on two compounds can be found in ChEMBL document CHEMBL1122900, “Effects of alkyl and aryl substitution on the myocardial specificity of radioiodinated phosphonium, arsonium, and ammonium cations” (J Med Chem, 1985).

In data set [1] the test system is Rattus norvegicus. Description: Evaluated for the distribution of radioactivity in tissues of female Fischer rats liver after 60 minutes intravenous administration; dose/g, range 0.44-0.54. In kind it is ADME, organism-based. The note with it: in vivo, 1 h. In short, it runs like this: (§1)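 Female Fischer 344 rats (10-12 weeks, 170-200 g), fed ad libitum, got a single iv tail-vein injection under ether anaesthesia of the 125I-labelled cation (2.85-8.38 μCi). The tracer was dissolved in Me2SO, diluted with saline to 1% Me2SO and filtered. At the set times rats were killed by cervical fracture and blood taken by cardiac puncture. Organs were rinsed, blotted, weighed and gamma-counted against injectate standards. Results are %dose/g, mean and range, n=5. Thyroid weight was taken as 7.5 mg/100 g body weight.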

Data set [2] deals with Rattus norvegicus. Description: Evaluated for the distribution of radioactivity in tissues of female Fischer rats lungs after 5 minutes intravenous administration; dose/g, range 1.41-2.17. The settings on record: in vivo. In kind it is ADME, organism-based, Lung.
The test system of data set [3] is Rattus norvegicus. Description: Evaluated for the distribution of radioactivity in tissues of female Fischer rats lungs after 60 minutes intravenous administration; dose/g, range 1.07-1.26. The settings on record: in vivo, 1 h. In kind it is ADME, organism-based, Lung. The gist of the method: as §1
The subject of data set [4] is Rattus norvegicus. The experiment in a line: Evaluated for the distribution of radioactivity in tissues of female Fischer rats blood after 30 minutes intravenous administration; dose/g, range 0.10-0.13. In kind it is ADME, organism-based. The settings on record: in vivo, 0.5 h.
The subject of data set [5] is Rattus norvegicus. Description: Evaluated for the distribution of radioactivity in tissues of female Fischer rats thyroid after 30 minutes intravenous administration; dose/g, range 26-40. In kind it is ADME, organism-based, Thyroid gland. The note with it: in vivo, 0.5 h.
Data set [6] has as its system Rattus norvegicus. Description: Evaluated for the distribution of radioactivity in tissues of female Fischer rats thyroid after 5 minutes intravenous administration; dose/g, range 26-49. In kind it is ADME, organism-based, Thyroid gland. The note with it: in vivo.
Data set [7] relates to Rattus norvegicus. Description: Evaluated for the distribution of radioactivity in tissues of female Fischer rats thyroid after 60 minutes intravenous administration; dose/g, range 26-42. In kind it is ADME, organism-based, Thyroid gland. The note with it: in vivo, 1 h. In short, it runs like this: as §1
Data set [8] relates to Rattus norvegicus. The experiment in a line: Evaluated for the distribution of radioactivity in tissues of female Fischer rats blood after 5 minutes intravenous administration; dose/g, range 0.27-0.33. In kind it is ADME, organism-based. The note with it: in vivo.
Data set [9] has as its system Rattus norvegicus. The experiment in a line: Evaluated for the distribution of radioactivity in tissues of female Fischer rats lungs after 30 minutes intravenous administration; dose/g, range 0.91-1.74. In kind it is ADME, organism-based, Lung. The settings on record: in vivo, 0.5 h.
The subject of data set [10] is Rattus norvegicus. The experiment in a line: Evaluated for the distribution of radioactivity in tissues of female Fischer rats blood after 60 minutes intravenous administration; dose/g, range 0.12-0.14. In kind it is ADME, organism-based. The note with it: in vivo, 1 h.
For data set [11], the system named is Rattus norvegicus. Description: Evaluated for the distribution of radioactivity in tissues of female Fischer rats heart after 60 minutes intravenous administration; dose/g, range 3.51-5.44. In kind it is ADME, organism-based. The note with it: in vivo, 1 h.
In data set [12] the test system is Rattus norvegicus. Description: Evaluated for the distribution of radioactivity in tissues of female Fischer rats kidneys after 30 minutes intravenous administration; dose/g, range 8.28-10.72. The settings on record: in vivo, 0.5 h. In kind it is ADME, organism-based, Kidney.
The subject of data set [13] is Rattus norvegicus. Description: Evaluated for the distribution of radioactivity in tissues of female Fischer rats kidneys after 5 minutes intravenous administration; dose/g, range 1.04-2.56. In kind it is ADME, organism-based, Kidney. The note with it: in vivo.
The test system of data set [14] is Rattus norvegicus. The experiment in a line: Evaluated for the distribution of radioactivity in tissues of female Fischer rats heart after 30 minutes intravenous administration; dose/g, range 3.17-4.70. The settings on record: in vivo, 0.5 h. In kind it is ADME, organism-based.
The subject of data set [15] is Rattus norvegicus. Description: Evaluated for the distribution of radioactivity in tissues of female Fischer rats heart after 5 minutes intravenous administration; dose/g, range 3.80-5.74. In kind it is ADME, organism-based. The note with it: in vivo.
In data set [16] the test system is Rattus norvegicus. The experiment in a line: Evaluated for the distribution of radioactivity in tissues of female Fischer rats liver after 30 minutes intravenous administration; dose/g, range 0.55-0.71. In kind it is ADME, organism-based. The settings on record: in vivo, 0.5 h.
Data set [17] concerns Rattus norvegicus. The experiment in a line: Evaluated for the distribution of radioactivity in tissues of female Fischer rats liver after 5 minutes intravenous administration; dose/g, range 1.04-2.56. In kind it is ADME, organism-based. The settings on record: in vivo.
For data set [18], the system named is Rattus norvegicus. The experiment in a line: Evaluated for the distribution of radioactivity in tissues of female Fischer rats kidneys after 60 minutes intravenous administration; dose/g, range 5.67-8.41. The settings on record: in vivo, 1 h. In kind it is ADME, organism-based, Kidney.
Data set [19] relates to Rattus norvegicus. The experiment in a line: Evaluated for the distribution of radioactivity in tissues of female Fischer rats liver after 60 minutes intravenous administration; dose/g, range 0.24-0.30. In kind it is ADME, organism-based. The note with it: in vivo, 1 h.
For data set [20], the system named is Rattus norvegicus. The experiment in a line: Evaluated for the distribution of radioactivity in tissues of female Fischer rats kidneys after 5 minutes intravenous administration; dose/g, range 10.7-16.9. The settings on record: in vivo. In kind it is ADME, organism-based, Kidney.
In data set [21] the test system is Rattus norvegicus. Description: Evaluated for the distribution of radioactivity in tissues of female Fischer rats kidneys after 60 minutes intravenous administration; dose/g, range 4.59-8.81. In kind it is ADME, organism-based, Kidney. The note with it: in vivo, 1 h.
Data set [22] relates to Rattus norvegicus. Description: Evaluated for the distribution of radioactivity in tissues of female Fischer rats blood after 60 minutes intravenous administration; dose/g, range 0.15-0.23. In kind it is ADME, organism-based. The settings on record: in vivo, 1 h.
For data set [23], the system named is Rattus norvegicus. The experiment in a line: Evaluated for the distribution of radioactivity in tissues of female Fischer rats lungs after 5 minutes intravenous administration; dose/g, range 0.95-1.49. In kind it is ADME, organism-based, Lung. The note with it: in vivo.
For data set [24], the system named is Rattus norvegicus. The experiment in a line: Evaluated for the distribution of radioactivity in tissues of female Fischer rats lungs after 60 minutes intravenous administration; dose/g, range 0.83-2.11. In kind it is ADME, organism-based, Lung. The settings on record: in vivo, 1 h.
In data set [25] the test system is Rattus norvegicus. Description: Evaluated for the distribution of radioactivity in tissues of female Fischer rats blood after 30 minutes intravenous administration; dose/g, range 0.22-0.32. In kind it is ADME, organism-based. The note with it: in vivo, 0.5 h.
For data set [26], the system named is Rattus norvegicus. Description: Evaluated for the distribution of radioactivity in tissues of female Fischer rats blood after 5 minutes intravenous administration; dose/g, range 0.25-0.34. The note with it: in vivo. In kind it is ADME, organism-based.
The subject of data set [27] is Rattus norvegicus. The experiment in a line: Evaluated for the distribution of radioactivity in tissues of female Fischer rats thyroid after 30 minutes intravenous administration; dose/g, range 32-42. In kind it is ADME, organism-based, Thyroid gland. The note with it: in vivo, 0.5 h.
The subject of data set [28] is Rattus norvegicus. The experiment in a line: Evaluated for the distribution of radioactivity in tissues of female Fischer rats thyroid after 5 minutes intravenous administration; dose/g, range 22-25. The note with it: in vivo. In kind it is ADME, organism-based, Thyroid gland.
For data set [29], the system named is Rattus norvegicus. Description: Evaluated for the distribution of radioactivity in tissues of female Fischer rats thyroid after 60 minutes intravenous administration; dose/g, range 30-53. In kind it is ADME, organism-based, Thyroid gland. The note with it: in vivo, 1 h.
In data set [30] the test system is Rattus norvegicus. The experiment in a line: Evaluated for the distribution of radioactivity in tissues of female Fischer rats lungs after 30 minutes intravenous administration; dose/g, range 0.99-1.23. In kind it is ADME, organism-based, Lung. The note with it: in vivo, 0.5 h.
The test system of data set [31] is Rattus norvegicus. The experiment in a line: Evaluated for the distribution of radioactivity in tissues of female Fischer rats heart after 60 minutes intravenous administration; dose/g, range 3-3.70. In kind it is ADME, organism-based. The note with it: in vivo, 1 h.
Data set [32] has as its system Rattus norvegicus. The experiment in a line: Evaluated for the distribution of radioactivity in tissues of female Fischer rats kidneys after 30 minutes intravenous administration; dose/g, range 10.5-14.4. The settings on record: in vivo, 0.5 h. In kind it is ADME, organism-based, Kidney.
Data set [33] relates to Rattus norvegicus. The experiment in a line: Evaluated for the distribution of radioactivity in tissues of female Fischer rats heart after 30 minutes intravenous administration; dose/g, range 2.67-4.31. In kind it is ADME, organism-based. The note with it: in vivo, 0.5 h.
Data set [34] has as its system Rattus norvegicus. Description: Evaluated for the distribution of radioactivity in tissues of female Fischer rats heart after 5 minutes intravenous administration; dose/g, range 2.78-3.62. In kind it is ADME, organism-based. The settings on record: in vivo.
Data set [35] has as its system Rattus norvegicus. Description: Evaluated for the distribution of radioactivity in tissues of female Fischer rats liver after 30 minutes intravenous administration; dose/g, range 0.57-0.72. The note with it: in vivo, 0.5 h. In kind it is ADME, organism-based.
For data set [36], the system named is Rattus norvegicus. The experiment in a line: Evaluated for the distribution of radioactivity in tissues of female Fischer rats liver after 5 minutes intravenous administration; dose/g, range 1.26-2.45. The settings on record: in vivo. In kind it is ADME, organism-based.

In the case of `I/C=C/CCC[P+](c1ccccc1)(c1ccccc1)c1ccccc1.[I-]`, the Distribution in the data set on Rattus norvegicus [1] was found to be 0.49%; in the data set with Rattus norvegicus [2], 1.72%; in the data set with Rattus norvegicus [3] it was 1.18%; with Rattus norvegicus [4], 0.12%; in the data set on Rattus norvegicus [5], 31%; in the data set with Rattus norvegicus [6], 37%. Besides, the Distribution was found to be 33% in the data set on Rattus norvegicus [7]; 0.29% with Rattus norvegicus [8]; 1.28% with Rattus norvegicus [9]; 0.14% in the data set on Rattus norvegicus [10]; 4.19% in the data set with Rattus norvegicus [11]; 9.36% in the data set with Rattus norvegicus [12]. The Distribution in the data set on Rattus norvegicus [13] came out at 1.48%; in the data set with Rattus norvegicus [14] it was 3.99%; with Rattus norvegicus [15], 4.4%; with Rattus norvegicus [16], 0.62%; with Rattus norvegicus [17], 1.48%; in the data set on Rattus norvegicus [18] it was 6.8%.

With `I/C=C/CCC[As+](c1ccccc1)(c1ccccc1)c1ccccc1.[I-]`, the Distribution in the data set with Rattus norvegicus [19] came out at 0.27%; in the data set on Rattus norvegicus [20], 13.14%; with Rattus norvegicus [21], 6.92%; with Rattus norvegicus [22], 0.19%; in the data set with Rattus norvegicus [23], 1.24%; in the data set on Rattus norvegicus [24], 1.31%. Further, the Distribution with Rattus norvegicus [25] was 0.26%; in the data set on Rattus norvegicus [26], 0.31%; with Rattus norvegicus [27], 37%; in the data set on Rattus norvegicus [28], 23%; with Rattus norvegicus [29], 43%; in the data set on Rattus norvegicus [30] it was 1.09%. Besides, the Distribution in the data set on Rattus norvegicus [31] came to 3.37%; with Rattus norvegicus [32], 12.01%; in the data set with Rattus norvegicus [33] it was 3.17%; in the data set with Rattus norvegicus [34], 3.22%; in the data set with Rattus norvegicus [35], 0.64%; in the data set with Rattus norvegicus [36], 1.78%.
